# L major viab: Leishmania major promastigote growth inhibition; Leishmania major promastigotes, resazurin fluorescence viability; inhibition, % at 10 µM; 200,000 tested, 9% active; in the data active = inhibition above about 50%;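 note: promastigotes grown with compound for 44 hours at 28 °C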
# APP 5UTR inh: APP translation inhibition | inhibition, % at 2 µM | SH-SY5Y APP 5'UTR-luciferase reporter, luminescence | 190,000 tested, 0.82% active;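 active = inhibition above a set limit, derived from the sample mean plus 3 SD, cut at about 45% in these data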
# bCat nuc transl: beta-catenin nuclear translocation modulation. 190,000 tested, 0.3% active. nuclear translocation activity, % at 5 µM. HeLa beta-catenin nuclear translocation, immunofluorescence imaging;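 active = nuclear translocation activity above 50% at 5 µM, with a well cell count of 50 or more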;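 note: per-cell ratio of nuclear to cytoplasmic median beta-catenin stain intensity; plate controls were DMSO negative control for no effect and GSK-3 inhibitor IX positive control for full effect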
#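 System: Human HeLa cells, endogenous beta-catenin | Compound dosing: 5 µM primary, 0.02–20 µM confirmation | Timing: 24 h compound exposure at 37°C, 5% CO2 | Measured by: Fluorescence imaging of beta-catenin antibody stain plus DAPI | Read-out basis: % activation of per-cell nuclear versus cytoplasmic median beta-catenin signal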
# BaF3 parental: reduces parental Ba/F3 cell viability, JAK2V617F counter-screen | CellTiter-Glo ATP luminescence | inhibition, % at 5.6 µM | 220,000 tested, 1.1% active;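 active = inhibition above a per-campaign cutoff, the mean inhibition of all tested compounds plus 3 SD, cut at about 27% in these data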;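 note: 0% = DMSO wells and 100% = JAK Inhibitor I control wells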
# Ba/F3 V617F tox: reduce viability of Ba/F3 cells dependent on JAK2V617F; Ba/F3 EpoR-JAK2V617F viability, ATP luminescence; inhibition, % at 5.6 µM; 220,000 tested, 1.1% active; AID 1446;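 active = inhibition above the campaign mean plus 3 SD over all tested compounds, cut at about 24% in these data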;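 note: cytokine-independent growth of Ba/F3 cells driven by EpoR plus mutant JAK2; 0% = DMSO-treated cells and 100% = JAK inhibitor I control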
# MT stabilizer: microtubule stabilizers in HeLa cells; HeLa tubulin immunostaining HCS, 24 h; share of cells brighter than vehicle mean+2SD; % tubulin-high responders, % at 10 µM; 200,000 tested, 0.83% active; AID 2205;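 active = plate Z-score above 3 for both tubulin-high and condensed-nucleus cell shares, with cell loss under 80%, at 10 µM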;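 note: anti alpha tubulin signal scored within the nucleus-defined area of each cell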
# * marks the source's active call; other numbers are inactive results; · = no result shown. This is a sample that favours compounds with a hit; in the whole collection about 9.6% have one here.
SMILES,L major viab,APP 5UTR inh,bCat nuc transl,BaF3 parental,Ba/F3 V617F tox,MT stabilizer
Cc1c(C=C2C(=O)NC(=O)NC2=O)c(=O)n(-c2ccccc2)n1C,1,-7,-1,6,4,4
O=C1c2cccc3cccc(c23)C(=O)N1/N=C/c1c(O)n(-c2ccccc2)c(=O)[nH]c1=O,2,-4,0,4,-2,3
Clc1ccccc1CNC1CN2CCC1CC2 (stereo not given),12,-6,0,7,-2,2
COc1c(C)cc(C(=O)C2CCCN(Cc3cnc(C)s3)C2)cc1C (stereo not given),70*,-15,-1,1,0,3
Cc1nn(Cc2ccccc2)c(C)c1C=C1C(=O)NC(=S)NC1=O,60*,13,-2,2,-2,5
O=C(Nc1ccc(OC(=O)N2CCCC2)cc1)N1CCOCC1,-6,4,8,4,0,2
COc1ccc(OCC(=O)N2CCN(CC3CC4C=CC3C4)CC2)cc1 (stereo not given),87*,-22,-3,2,5,5
C=CCN1C(=O)/C(=C/c2ccc3c(c2)CCCN3CCC)C(=O)NC1=S,91*,9,3,6,-2,8
CC(Cc1ccccc1)NCc1ccccc1O (stereo not given),30,-11,0,-3,0,8
CCC(=NCCN1CCOCC1)c1c(O)n(C2CCCCC2)c(=O)[nH]c1=O,·,·,0,-8,-1,·
CCCCOc1ccc(CN2CCN(CCO)CC2)cc1,89*,-4,0,6,-4,1
COc1ccc(C(=O)Oc2cccc3cccnc23)cc1S(=O)(=O)N1CCOCC1,98*,0,0,9,5,2
O=[N+]([O-])c1ccc(C2[C@H]3C(c4ccccc4)=NC4(CCCC4)N23)cc1 (stereo not given in full),-4,-18,0,2,1,5
CC(=NCCO)c1c(O)n(C2CCCCC2)c(=O)[nH]c1=O,-3,-6,-4,2,-3,2
Cc1cccc(C)c1NC1=NCCCCS1,-5,-6,-5,6,0,2
N#CC[N+]1(CCCNP2(=O)C=C(c3ccccc3)OC(c3ccccc3)=C2)CCOCC1,-7,9,-1,7,1,5
CSc1ccc(CN2CCN(Cc3ccccc3Cl)CC2)cc1,82*,-3,2,9,4,3
COc1ccc(CCNCc2ccc(C)s2)cc1OC,-1,-17,-1,8,4,4
Oc1cccc(/C=N/NP(=S)(c2ccccc2)c2ccccc2)c1,83*,·,-4,0,-5,2
O=C(Cc1ccccc1)N1CCN(CC2CC=CCC2)CC1 (stereo not given),81*,40,1,0,-4,4
CCn1ccnc1CN1CCCC(C(=O)c2cccc(C(F)(F)F)c2)C1 (stereo not given),9,12,-3,3,3,3
CCC(C)N1C(=O)NC(=O)C2(Cc3cc(C)ccc3N(C)C2)C1=O (stereo not given),-2,9,-7,5,-3,3
COC1CCCCC1NCCc1ccccc1 (stereo not given),15,-4,5,3,-2,4
COc1cccc(OCC(=O)N2CCN(C)CC2)c1,-7,3,-4,4,1,3
Cc1csc(=N)n1Cc1ccccc1,14,·,-1,9,-1,3
SMILES,L major viab,APP 5UTR inh,bCat nuc transl,BaF3 parental,Ba/F3 V617F tox,MT stabilizer
CCP(=S)(CC)c1ccc(N(C)C)cc1,3,-9,-1,11,0,3
Cn1cc(C(=O)Cc2ccccc2)c2ccccc21,0,-19,2,1,-3,4
C#CCOc1cc(C2C3=C(COC3=O)Nc3cc4c(cc32)OCO4)ccc1OC (stereo not given),4,92*,80*,25,5,13*
CN1CCN(c2ccc([N+](=O)[O-])c(N/N=C3\CN4CCC3CC4)c2)CC1,92*,9,·,1,0,3
CCC(C)N1C(=O)/C(=C\c2cnc(N(C)C)nc2)C(=O)NC1=S (stereo not given),14,4,-3,8,2,5
Fc1ccc(C2=CCN(C(c3cccs3)c3nnnn3CCc3ccccc3)CC2)cc1 (stereo not given),100*,2,-6,4,2,2
O=C(CN1CCCCC1)c1ccc(F)cc1,·,·,0,-2,-4,·
COc1ccc(Cl)cc1C(=O)C1CCCN(Cc2cnc(C)s2)C1 (stereo not given),78*,9,-1,2,-2,3
CC[n+]1c(SC)ccc2cc(OC)ccc21,17,-11,-6,84*,85*,2
CCN(CC)CCOC(=O)C(O)(c1ccccc1)c1ccccc1,-4,13,-3,2,-2,6
CCN1C(=O)/C(=C/c2ccc3c(c2)CCN3CCCCl)C(=O)NC1=S,100*,10,6,3,-2,2
CCOP(=O)(OCC)C(O)c1cccnc1 (stereo not given),·,·,0,-2,-7,·
O=C(c1ccc(N2CC3CC(C2)c2cccc(=O)n2C3)c([N+](=O)[O-])c1)N1CCCCC1 (stereo not given),55*,13,-3,4,0,2
CSc1ccc(C(=O)C2CCCN(Cc3cccnc3)C2)cc1 (stereo not given),85*,-14,-2,4,-3,4
CC1(C)COC(Nc2ccc(Cl)cc2)=N1,37,6,·,3,-2,2
CCc1ccc(N2C(=O)NC(=O)/C(=C\c3cccn3CCOc3ccc(C(C)C)cc3)C2=O)cc1,95*,-54,2,6,1,3
C=C1C(=O)O[C@@H]2C[C@@H](C)[C@@H]3C=CC(=O)[C@@]3(C)[C@@H](OC(=O)CC(=O)O[C@H]3[C@@H]4C(=C)C(=O)O[C@@H]4C[C@@H](C)[C@@H]4C=CC(=O)[C@]43C)[C@H]12,·,·,72*,·,·,·
C[C@H]1CCC[C@@H](O)CCC/C=C/c2cc(O)cc(O)c2C(=O)O1,-2,3,-9,4,3,5
Cc1cc(C)n2c(Br)c(CN3CC4CC(C3)c3cccc(=O)n3C4)nc2n1 (stereo not given),-7,-12,-1,4,4,3
COc1ccc(C2NCc3ccc4c(c3-n3cccc32)OCO4)cc1O (stereo not given),74*,94*,·,73*,75*,29*
Cc1ncc(CN2CCCC(C(=O)c3cccc(OC(C)C)c3)C2)s1 (stereo not given),89*,-20,0,5,-1,3
O=C(COc1ccc(Cl)cc1)N(c1ccccc1Cl)C1CN2CCC1CC2 (stereo not given),·,·,2,2,3,·
COc1c(C)cc(C(=O)C2CCCN(Cc3ccccn3)C2)cc1C (stereo not given),100*,-16,0,7,3,2
O=C(O)CP(=O)(O)c1ccc(Cl)cc1,3,-4,0,0,-5,4
